For series [1], the system named is Plasmodium falciparum. Put plainly: Antimalarial activity against chloroquine-resistant Plasmodium falciparum FcB1(CQR)Colombia assessed as parasite growth inhibition at 20 uM relative to control. The format is functional. The procedure, abridged:
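Single-point screen at 20 μM against erythrocytic stages of chloroquine-resistant P. falciparum FcB1 (Columbia) in culture. Read-out is percent parasite growth inhibition.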

The test system of series [2] is Plasmodium falciparum. Put plainly: Antimalarial activity against chloroquine-resistant Plasmodium falciparum FcB1(CQR)Colombia assessed as parasite growth inhibition. The format is functional, organism-based. The procedure, abridged: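 Erythrocytic-stage growth inhibition in culture of chloroquine-resistant P. falciparum FcB1 (Columbia). EC50 comes from a 10-point dose-response, run only for compounds above a 60% inhibition cut-off in the 20 μM single-point screen. Values are means of at least two experiments.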

Series [3] can be described thus: Selectivity index, ratio of IC50 for human AB943 cells to IC50 for Antimalarial activity against chloroquine-resistant Plasmodium falciparum FcB1(CQR)Colombia. The format is toxicity. The conditions noted are these: read-out: Selectivity Index.
The nature of series [4]: Cytotoxicity against human AB943 cells. The format is cell-based.
Series [5] in a line: Cmax in mouse at 140 micromol/kg, po. The conditions noted are these: in vivo, 140 µmol/kg. Set-up: route oral, dose 140 µmol/kg. The format is ADME.
For the next series, the target named is hERG (KCNH2) (Homo sapiens, UniProt Q12809). Put plainly: Inhibition of human ERG at 11 uM.
Sequence of hERG (KCNH2) (Q12809 whole entry): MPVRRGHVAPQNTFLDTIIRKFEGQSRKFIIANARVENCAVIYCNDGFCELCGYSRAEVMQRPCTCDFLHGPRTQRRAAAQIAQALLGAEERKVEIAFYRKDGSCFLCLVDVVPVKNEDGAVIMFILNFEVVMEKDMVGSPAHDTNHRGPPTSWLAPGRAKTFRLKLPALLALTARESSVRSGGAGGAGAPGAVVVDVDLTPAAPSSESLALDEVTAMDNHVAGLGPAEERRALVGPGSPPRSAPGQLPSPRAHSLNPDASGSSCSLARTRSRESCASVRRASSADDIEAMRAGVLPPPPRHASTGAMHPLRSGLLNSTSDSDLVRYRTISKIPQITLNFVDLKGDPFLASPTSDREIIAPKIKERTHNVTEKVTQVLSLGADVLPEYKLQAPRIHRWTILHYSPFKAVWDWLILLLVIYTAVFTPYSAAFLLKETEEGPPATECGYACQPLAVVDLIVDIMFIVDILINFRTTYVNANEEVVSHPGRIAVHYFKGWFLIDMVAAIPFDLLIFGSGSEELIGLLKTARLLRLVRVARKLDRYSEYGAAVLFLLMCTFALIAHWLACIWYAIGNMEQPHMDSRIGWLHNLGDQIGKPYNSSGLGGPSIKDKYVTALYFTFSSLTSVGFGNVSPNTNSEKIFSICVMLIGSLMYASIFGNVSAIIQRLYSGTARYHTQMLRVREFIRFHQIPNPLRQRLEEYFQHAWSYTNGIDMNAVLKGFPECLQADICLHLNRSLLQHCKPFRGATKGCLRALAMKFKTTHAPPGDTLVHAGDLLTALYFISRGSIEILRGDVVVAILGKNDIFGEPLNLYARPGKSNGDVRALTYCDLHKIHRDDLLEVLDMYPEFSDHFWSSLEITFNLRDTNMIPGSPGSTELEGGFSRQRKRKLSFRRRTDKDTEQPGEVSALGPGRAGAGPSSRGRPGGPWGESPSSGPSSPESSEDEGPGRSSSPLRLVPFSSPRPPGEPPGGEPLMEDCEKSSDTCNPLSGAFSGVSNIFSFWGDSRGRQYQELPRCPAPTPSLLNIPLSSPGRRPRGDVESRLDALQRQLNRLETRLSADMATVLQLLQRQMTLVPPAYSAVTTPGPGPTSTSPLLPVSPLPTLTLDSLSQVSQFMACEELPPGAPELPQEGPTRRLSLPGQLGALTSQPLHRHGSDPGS
The subject of series [6] is Plasmodium falciparum. Put plainly: Antiplasmodial activity against Plasmodium falciparum K1. The format is functional, organism-based.
The nature of series [7]: Plasma protein binding in human. The note with it: read-out: PPB. The format is ADME, cell-free.
A short description of series [8]: Tmax in mouse at 140 micromol/kg, po. The note with it: in vivo, dose 140 µmol/kg. The format is ADME.
The test system of series [9] is Plasmodium berghei. As to the kind of experiment: Antiplasmodial activity against luciferase expressing Plasmodium berghei. The format is functional, organism-based.
The nature of series [10]: Kinetic solubility of compound at pH 7.4. The format is physicochemical. The conditions noted are these: buffer.
Series [11] deals with Plasmodium falciparum. Put plainly: Antiplasmodial activity against Plasmodium falciparum 3D7. The format is functional, organism-based.
Series [12] can be described thus: MRT (0 to 7 hrs) in mouse at 140 micromol/kg, po. The format is ADME. The note with it: in vivo, dose 140 µmol/kg.
Series [13] relates to Plasmodium falciparum. Put plainly: Antiplasmodial activity against Plasmodium falciparum W2. The format is functional, organism-based.
The nature of series [14]: AUC (0 to 7 hrs) in mouse at 140 micromol/kg, po. The format is ADME. Set-up: time < 7 hr, route oral, dose 140 µmol/kg. The note with it: in vivo, 140 µmol/kg.
For series [15], the system named is Plasmodium falciparum. As to the kind of experiment: Antiplasmodial activity against Plasmodium falciparum Dd2. The format is functional, organism-based.
Series [16] has as its system Plasmodium berghei. Put plainly: Antiplasmodial activity against Plasmodium berghei at 5 uM. The format is functional.
Series [17] deals with Plasmodium falciparum. Put plainly: Antiplasmodial activity against Plasmodium falciparum FCR3. The format is functional, organism-based.

pEC50, pIC50: −log10 of the molar value. Some results are limits rather than exact numbers.

With `O=C(CCn1c(=O)[nH]c2ccccc2c1=O)NCc1ccccc1OC(F)F`, the inhibition (as a rule, the drop in the measured response relative to a control, in per cent) at 20 µM with Plasmodium falciparum [1] was 63.8%. In the series on Plasmodium falciparum [2], the pEC50 – broadly, −log10 of the EC50, conventionally taken in molar units – was 4.49.
On to `COc1ccccc1Cn1cc(CCn2c(=O)[nH]c3ccccc3c2=O)nn1`, for which the inhibition at 20 µM in the series with Plasmodium falciparum [1] was found to be 68.8%.
`COc1ccccc1CCNC(=O)CCn1c(=O)[nH]c2ccccc2c1=O`: in the series on Plasmodium falciparum [2], the pEC50 is 5.00.
Still for that read-out and setting: as for `CC(C)CCNC(=O)CCn1c(=O)[nH]c2ccccc2c1=O`, the figure is less than 4.60.
For the compound `COc1ccccc1CNC(=O)CCn1c(=O)[nH]c2ccc(Br)cc2c1=O`, the inhibition at 20 µM in the series with Plasmodium falciparum [1] was 59.8%.
In the case of `COc1cc(F)ccc1CNC(=O)CCn1c(=O)[nH]c2ccccc2c1=O`, the selectivity ratio in series [3] is more than 20. Besides, in the series on Plasmodium falciparum [1], the inhibition at 20 µM was determined as 74.8%. In addition, in the series on Plasmodium falciparum [2], the pEC50 was 5.30. Further, the pIC50 (commonly the negative decadic logarithm of the IC50, by convention in mol/L) in series [4] is less than 4.00.
The matching figures for `CCOc1ccccc1CNC(=O)CCn1c(=O)[nH]c2ccccc2c1=O`: more than 18.2, 84.7%, 5.26 and less than 4.00.
In the case of `COc1ccccc1Cn1cc(Cn2c(=O)[nH]c3ccccc3c2=O)nn1`, the inhibition at 20 µM in the series on Plasmodium falciparum [1] is 30.5%.
Still for that read-out and setting: as for `O=C(CCn1c(=O)[nH]c2ccccc2c1=O)N1CCc2ccccc2C1`, the figure is 30.6%.
Still for that read-out and setting: as for `Cn1nccc1CNC(=O)CCn1c(=O)[nH]c2ccccc2c1=O`, the figure is 19.9%.
For the compound `COc1ccccc1NC(=O)CCn1c(=O)[nH]c2ccccc2c1=O`, in the series on Plasmodium falciparum [1], the inhibition at 20 µM amounted to 53.1%.
Consider `O=C(CCn1c(=O)[nH]c2ccccc2c1=O)NCc1ccccc1Cl`, for which the inhibition at 20 µM with Plasmodium falciparum [1] worked out at 56%. Besides, in the series with Plasmodium falciparum [2], the pEC50 was 4.43.
With `COc1ccccc1CNS(=O)(=O)CCn1c(=O)[nH]c2ccccc2c1=O`, the inhibition at 20 µM with Plasmodium falciparum [1] was found to be 21.7%.
The same measure, in the same setting: as for `COc1ccccc1CNC(=O)CCn1c(=O)[nH]c2cc(F)c(F)cc2c1=O`, the figure is 40.5%.
For the compound `COc1cc(F)c(F)cc1CNC(=O)CCn1c(=O)[nH]c2ccccc2c1=O`, the inhibition at 20 µM in the series with Plasmodium falciparum [1] worked out at 68.3%. For the same compound, in the series with Plasmodium falciparum [2], the pEC50 was 4.95.
The corresponding values for `COc1ccccc1CNC(=O)CCn1c(=O)[nH]c2ccc(F)cc2c1=O` are 65.4% and 4.70.
On to `CC(C)CCNC(=O)CCCn1c(=O)[nH]c2ccccc2c1=O`, for which the pEC50 in the series with Plasmodium falciparum [2] is less than 4.60.
The same measure, in the same setting: the figure for `COc1ccccc1CNC(=O)CCCn1c(=O)[nH]c2ccccc2c1=O` is 4.77.
As for `O=C(CCCn1c(=O)[nH]c2ccccc2c1=O)NC1CCCC1`, the inhibition at 20 µM in the series on Plasmodium falciparum [1] was 21.3%.
On the same count and under the same terms, the figure for `COc1ccccc1CN(C)C(=O)CCn1c(=O)[nH]c2ccccc2c1=O` is 41.8%.
In the case of `O=C(CCn1c(=O)[nH]c2ccccc2c1=O)NCc1ccccc1OC(F)(F)F`, the selectivity ratio in [3] is more than 14.7. Also, in the series with Plasmodium falciparum [1], the inhibition at 20 µM amounted to 72.5%. Moreover, the pEC50 in the series on Plasmodium falciparum [2] was 5.17. Further, in [4], the pIC50 is less than 4.00.
As for `COc1ccccc1CCNC(=O)CCCn1c(=O)[nH]c2ccccc2c1=O`, in the series with Plasmodium falciparum [2], the pEC50 was 5.11.
On to `O=C(CCn1c(=O)[nH]c2ccccc2c1=O)NCc1ccccc1O`, for which the inhibition at 20 µM in the series on Plasmodium falciparum [1] is 17.1%.
The same measure, in the same setting: as for `COc1ccccc1CNC(=O)CCn1c(=O)[nH]c2ncccc2c1=O`, the figure is 52.4%.
Same read-out and setting: as for `O=C(CCn1c(=O)[nH]c2ccccc2c1=O)NCc1nc2ccccc2[nH]1`, the figure is 38.1%.
The same measure, in the same setting: the figure for `O=C(CCn1c(=O)[nH]c2ccccc2c1=O)NC1CCCC1` is 32.9%; for `COc1ccc(CNC(=O)CCn2c(=O)[nH]c3ccccc3c2=O)c(OC)c1` it is 28%.
In the case of `COc1ccccc1CNC(=O)CCn1c(=O)[nH]c2ccccc2c1=O`, in series [3], the selectivity ratio was more than 250. In [5], the highest level (Cmax) was 21.3 nM. For the same compound, the pEC50 in the series with Plasmodium falciparum [2] was 6.40; in the series on Plasmodium falciparum [6], 7.15; in the series on Plasmodium falciparum [11] it was 7.15; with Plasmodium falciparum [13] it was 7.15; in the series with Plasmodium falciparum [15], 7.15; in the series with Plasmodium falciparum [17], 7.15. The inhibition at 11 µM on hERG (KCNH2) is 19%. Further, the fraction unbound in series [7] was less than 0.05. Moreover, the Tmax (usually the time from dosing to the highest level) in series [8] is 0.25 h. The pIC50 in the series with Plasmodium berghei [9] was 7.36; in series [4], less than 4.00. In addition, the Kinetic_solubility entry in series [10] was “Insoluble”. The MRT last (as a rule, a mean duration of stay, worked out from the concentration-time curve) in series [12] was 3.01 h. Also, in series [14], the AUC(0-t) (as a rule, exposure summed from dosing to a finite time, without extrapolation to infinity) at 7 h was 0.0729 µM·h. Besides, in the series on Plasmodium berghei [16], the Activity is 23%.
On hERG (KCNH2), `COc1ccccc1CNC(=O)CCn1c(=O)[nH]c2ccsc2c1=O` gave an inhibition at 11 µM of 5%. The pEC50 in the series with Plasmodium falciparum [6], in the series with Plasmodium falciparum [11], in the series on Plasmodium falciparum [13], in the series on Plasmodium falciparum [15] and in the series with Plasmodium falciparum [17] was 7.15 each time. For the same compound, the fraction unbound in [7] was more than 0.05. The compound further had a pIC50 with Plasmodium berghei [9] of 7.25. In addition, the Kinetic_solubility entry in series [10] is “Soluble”. In the series on Plasmodium berghei [16], this compound showed an Activity of 27%.

Values taken from ChEMBL document CHEMBL4840368, “Structure-activity relationship and molecular modelling studies of quinazolinedione derivatives MMV665916 as potential antimalarial agent” (Bioorg Med Chem, 2021).
